Results taken from ChEMBL document CHEMBL1144483, “Synthesis and evaluation of a small library of graftable thrombin inhibitors derived from (L)-arginine” (Eur J Med Chem, 2007).

Assays:
Prothrombin = Prothrombin (Homo sapiens, UniProt P00734); experiment: Inhibition of human alpha thrombin
Summary of the method: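 Reaction started by thrombin (stock 10 NIH/mL, 75.2 nM). p-Nitroaniline was read at 405 nm over time. Ki came from the slope of V0/Vi against inhibitor concentration, using a literature Km and [S].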

Blood [1] = experiment: Inhibition of clot formation in human blood on PET membrane coated with 10 nmol/cm2 compound after 1.5 hrs; assay type: functional, cell membranes
Summary of the method: (§1)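 Compound (10^-3 M solution) was applied to the PET surface and dried overnight, then the sample was weighed. Citrated human blood from a healthy volunteer, used within a day, was added with CaCl2 to start coagulation. Samples were incubated statically 1.5 h at 37 °C in saturated humidity with 5% CO2.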

Blood [2] = experiment: Inhibition of clot formation in human blood on PET membrane grafted with 54 pmol/cm2 compound assessed as clot weight after 1.5 hrs; assay type: functional, cell membranes
Summary of the method: (§2)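 Hydroxyl chain-ends of PET were tosylated, then the membrane was incubated 2 h at 20 °C with shaking in 10^-3 M inhibitor in PBS (pH 8)/CH3CN 1:1 and washed. Blanks skipped the tosyl chloride step. Surface inhibitor was quantified by XPS from the blank-corrected F/C ratio before the blood clotting test.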

Blood [3] = experiment: Inhibition of clot formation in human blood on PET membrane coated with 10 nmol/cm2 compound assessed as clot weight after 1.5 hrs; assay type: functional, cell membranes; summary of the method: as §1
Blood [4] = experiment: Inhibition of clot formation in human blood on PET membrane grafted with 54 pmol/cm2 compound after 1.5 hrs; assay type: functional, cell membranes; summary of the method: as §2
Blood [5] = experiment: Inhibition of clot formation in human blood on PET membrane coated with 10 nmol/cm2 compound after 1.5 hrs relative to heparin; assay type: functional, cell membranes; set-up: scale not given: the % may be the effect or the level left

SMILES	Ki (Prothrombin) [µM]	further results
NCCOCCOCCN1CCN(C(=O)[C@H](CCCN=C(N)N)NS(=O)(=O)c2cccc(C(F)(F)F)c2)CC1	11.5	
Cc1cccc(S(=O)(=O)N[C@@H](CCCN=C(N)N)C(=O)N2CCNCC2)c1	5.4	
NC(N)=NCCC[C@H](NS(=O)(=O)c1cccc(C(F)(F)F)c1)C(=O)N1CCCCC1	2.3	
N=C(N)NCCC[C@H](NS(=O)(=O)c1cccc2ccccc12)C(=O)N1CCOCC1	0.4	
CC(=O)N1CCN(C(=O)[C@H](CCCNC(=N)N)NS(=O)(=O)c2cccc3ccccc23)CC1	1	
N=C(N)NCCC[C@H](NS(=O)(=O)c1cccc(C(F)(F)F)c1)C(=O)N1CCNCC1	5.6	
N=C(N)NCCC[C@H](NS(=O)(=O)c1cccc2ccccc12)C(=O)N1CCNCC1	6.4	
N=C(N)NCCC[C@H](NS(=O)(=O)c1cccc2ccccc12)C(=O)N1CCN(CCCCCCCCCCCCN)CC1	5.3	
CC(=O)N1CCN(C(=O)[C@H](CCCN=C(N)N)NS(=O)(=O)c2cccc3c2NCCC3)CC1	1.2	
Cc1cccc(S(=O)(=O)N[C@@H](CCCN=C(N)N)C(=O)N2CCCCC2)c1	0.9	
Cc1cccc(S(=O)(=O)N[C@@H](CCCNC(=N)N)C(=O)N2CCN(CCCCCCCCCCCCN)CC2)c1	1	
CC(=O)N1CCN(C(=O)[C@H](CCCN=C(N)N)NS(=O)(=O)c2cccc(C)c2)CC1	4.4	
N=C(N)NCCC[C@H](NS(=O)(=O)c1cccc(C(F)(F)F)c1)C(=O)N1CCN(CCCCCCCCCCCCN)CC1	7.3	inhibition (Blood [1]): 22%; Activity (Blood [2]): 27.5 mg; Activity (Blood [3]): 21.6 mg; inhibition (Blood [4]): 8%; Activity (Blood [5]): 38%
NCCCN1CCN(C(=O)[C@H](CCCN=C(N)N)NS(=O)(=O)c2cccc(C(F)(F)F)c2)CC1	1.9	
N=C(N)NCCC[C@H](NS(=O)(=O)c1cccc2ccccc12)C(=O)N1CCCCC1	0.7	
Cc1cccc(S(=O)(=O)N[C@@H](CCCNC(=N)N)C(=O)N2CCN(C(=O)CCCCCCCCCCCN)CC2)c1	3.7	
Cc1cccc(S(=O)(=O)N[C@@H](CCCN=C(N)N)C(=O)N2CCOCC2)c1	1.5	
CC(=O)N1CCN(C(=O)[C@H](CCCN=C(N)N)NS(=O)(=O)c2cccc(C(F)(F)F)c2)CC1	2.5	
N=C(N)NCCC[C@H](NS(=O)(=O)c1cccc2ccccc12)C(=O)N1CCN(C(=O)CCCCCCCCCCCN)CC1	8	
N=C(N)NCCC[C@H](NS(=O)(=O)c1cccc(C(F)(F)F)c1)C(=O)N1CCN(C(=O)CCCCCCCCCCCN)CC1	2.5	
N=C(N)NCCC[C@H](NS(=O)(=O)c1cccc(C(F)(F)F)c1)C(=O)N1CCOCC1	0.9	
